Data from ChEMBL document CHEMBL3751664, “Design, Synthesis, and Identification of Silicon Incorporated Oxazolidinone Antibiotics with Improved Brain Exposure” (ACS Med Chem Lett, 2015).
Converted amounts (≈) assume the structure as drawn.

Columns and labels:
Neisseria meningitidis [1] = experiment: Antibacterial activity against clinical isolate Neisseria meningitidis 184 by microbroth dilution method; format: functional
Procedure, shortened: (§1)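 Minimum inhibitory concentration (MIC) read by broth microdilution and reported in μg/mL. The same microbroth screen was run on the broader panel of facultative bacteria.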

Brain [2] = experiment: AUC (0 to infinity) in BALB/c mouse brain at 10 mg/kg, po by LC-MS/MS analysis; format: ADME, organism-based; parameters: dose 10 mg/kg, time infinity, route oral; conditions: in vivo
Procedure, shortened: (§2)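 Single oral 10 mg/kg dose, with 2 animals per group. Brain and plasma sampled; brain Cmax is reported as μg/g and brain AUC0-t and AUC0-inf as μg·h/g. Brain-to-plasma ratios are derived from AUC values, and also from Cmax.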

[3] = Ratio of AUC (0 to t) in brain to plasma in BALB/c mouse at 10 mg/kg, po; format: ADME, organism-based; procedure, shortened: as §2
Neisseria meningitidis [4] = experiment: Antibacterial activity against clinical isolate Neisseria meningitidis E-95 by microbroth dilution method; format: functional; procedure, shortened: as §1
Neisseria meningitidis [5] = experiment: Antibacterial activity against clinical isolate Neisseria meningitidis 306 by microbroth dilution method; format: functional; procedure, shortened: as §1
Neisseria meningitidis [6] = experiment: Antibacterial activity against clinical isolate Neisseria meningitidis M-1 by microbroth dilution method; format: functional; procedure, shortened: as §1
[7] = Ratio of Cmax in brain to plasma in BALB/c mouse at 10 mg/kg, po; format: ADME, organism-based; procedure, shortened: as §2
Brain [8] = experiment: AUC (0 to t) in BALB/c mouse brain at 10 mg/kg, po by LC-MS/MS analysis; format: ADME, organism-based; conditions: in vivo; procedure, shortened: as §2
[9] = Solubility of compound at pH 4.5 by HPLC analysis; format: physicochemical; conditions: buffer
[10] = Cmax in BALB/c mouse plasma at 10 mg/kg, po by LC-MS/MS analysis; format: ADME, organism-based; parameters: dose 10 mg/kg, route oral; procedure, shortened: as §2
[11] = Solubility of compound at pH 1.2 by HPLC analysis; format: physicochemical; conditions: buffer
[12] = Metabolic stability in human liver microsomes after 30 mins by LC-MS/MS analysis; format: ADME; conditions: read-out: Stability
Procedure, shortened: (§3)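 Compounds are incubated with liver microsomes for 30 min, and the result is expressed as % parent remaining (% metabolic stability).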

[13] = AUC (0 to infinity) in BALB/c mouse plasma at 10 mg/kg, po by LC-MS/MS analysis; format: ADME, organism-based; parameters: dose 10 mg/kg, time infinity, route oral; procedure, shortened: as §2
[14] = Cmax in BALB/c mouse brain at 10 mg/kg, po by LC-MS/MS analysis; format: ADME, organism-based; parameters: dose 10 mg/kg, route oral; procedure, shortened: as §2
Streptococcus pneumoniae [15] = experiment: Antibacterial activity against pencillin-resistant erm+ve Streptococcus pneumoniae ATCC 700904 by microbroth dilution method; format: functional
Procedure, shortened: (§4)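 MIC is determined by broth microdilution and expressed in μg/mL.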

[16] = Solubility of compound at pH 7.4 by HPLC analysis; format: physicochemical; conditions: buffer
Neisseria meningitidis [17] = experiment: Antibacterial activity against clinical isolate Neisseria meningitidis E-63 by microbroth dilution method; format: functional; procedure, shortened: as §1
[18] = Solubility of compound at pH 10.2 by HPLC analysis; format: physicochemical; conditions: buffer
Streptococcus pneumoniae [19] = experiment: Antibacterial activity against linezolid-resistant Streptococcus pneumoniae 6303 by microbroth dilution method; format: functional; procedure, shortened: as §4
[20] = Ratio of AUC (0 to infinity) in brain to plasma in BALB/c mouse at 10 mg/kg, po; format: ADME, organism-based; procedure, shortened: as §2
Plasma [21] = experiment: Metabolic stability in human plasma by LC-MS/MS analysis; format: ADME, cell-free
Procedure, shortened: (§5)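 Plasma stability is expressed as % compound remaining after incubation in plasma.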

[22] = Solubility of compound at pH 2.2 by HPLC analysis; format: physicochemical; conditions: buffer
Streptococcus pneumoniae [23] = experiment: Antibacterial activity against Streptococcus pneumoniae ATCC 6303 by microbroth dilution method; format: functional; procedure, shortened: as §4
[24] = Plasma protein binding in human; format: ADME, cell-free; conditions: read-out: PPB (converted)
[25] = Metabolic stability in mouse liver microsomes after 30 mins by LC-MS/MS analysis; format: ADME; conditions: read-out: Stability; procedure, shortened: as §3
[26] = Metabolic stability in rat liver microsomes after 30 mins by LC-MS/MS analysis; format: ADME; conditions: read-out: Stability; procedure, shortened: as §3
Streptococcus pneumoniae [27] = experiment: Antibacterial activity against Streptococcus pneumoniae ATCC 49619 by microbroth dilution method; format: functional; procedure, shortened: as §4
Plasma [28] = experiment: Metabolic stability in rat plasma by LC-MS/MS analysis; format: ADME, cell-free; procedure, shortened: as §5
[29] = AUC (0 to t) in BALB/c mouse plasma at 10 mg/kg, po by LC-MS/MS analysis; format: ADME, organism-based; procedure, shortened: as §2

CC(=O)NC[C@H]1CN(c2cc(F)c(N3CC[Si](C)(C)CC3)c(F)c2)C(=O)O1
MIC (Neisseria meningitidis [1]): > 32 µg/mL
AUC (Brain [2]): 16.44 µg·h/g
Kp [3]: 2.54
MIC (Neisseria meningitidis [4]): > 32 µg/mL
MIC (Neisseria meningitidis [5]): > 32 µg/mL
MIC (Neisseria meningitidis [6]): > 32 µg/mL
Kp [7]: 2.76
AUCt (Brain [8]): 14.74 µg·h/g
solubility [9]: 20 µM (≈ 7.95 µg/mL)
Cmax [10]: 2020 ng/mL
solubility [11]: 48 µM (≈ 19.1 µg/mL)
remaining at 0.5 h [12]: 69.8%
AUC(0-inf) [13]: 6210 ng·h/mL
Cmax [14]: 5580 ng/g
MIC (Streptococcus pneumoniae [15]): 16 µg/mL (≈ 40.3 µM)
solubility [16]: 17 µM (≈ 6.76 µg/mL)
MIC (Neisseria meningitidis [17]): > 32 µg/mL
solubility [18]: 20 µM (≈ 7.95 µg/mL)
MIC (Streptococcus pneumoniae [19]): > 32 µg/mL
Kp [20]: 2.65
Stability (Plasma [21]): 100%
solubility [22]: 43 µM (≈ 17.1 µg/mL)
MIC (Streptococcus pneumoniae [23]): 8 µg/mL (≈ 20.1 µM)
fraction unbound [24]: 0.004
remaining at 0.5 h [25]: 68.4%
remaining at 0.5 h [26]: 9.6%
MIC (Streptococcus pneumoniae [27]): 16 µg/mL (≈ 40.3 µM)
Stability (Plasma [28]): 94.7%
AUC(0-t) [29]: 5800 ng·h/mL

COC(=S)NC[C@H]1CN(c2ccc(N3CC[Si](C)(C)CC3)c(F)c2)C(=O)O1
MIC (Neisseria meningitidis [1]): 32 µg/mL (≈ 77.8 µM)
AUC (Brain [2]): 3.24 µg·h/g
Kp [3]: 3.57
MIC (Neisseria meningitidis [4]): 32 µg/mL (≈ 77.8 µM)
MIC (Neisseria meningitidis [5]): 32 µg/mL (≈ 77.8 µM)
MIC (Neisseria meningitidis [6]): 32 µg/mL (≈ 77.8 µM)
Kp [7]: 3.96
AUCt (Brain [8]): 3.11 µg·h/g
solubility [9]: 9 µM (≈ 3.7 µg/mL)
Cmax [10]: 370 ng/mL
solubility [11]: 48 µM (≈ 19.8 µg/mL)
remaining at 0.5 h [12]: 43%
AUC(0-inf) [13]: 930 ng·h/mL
Cmax [14]: 1470 ng/g
MIC (Streptococcus pneumoniae [15]): 4 µg/mL (≈ 9.72 µM)
solubility [16]: 2 µM (≈ 0.823 µg/mL)
MIC (Neisseria meningitidis [17]): 32 µg/mL (≈ 77.8 µM)
solubility [18]: 2 µM (≈ 0.823 µg/mL)
MIC (Streptococcus pneumoniae [19]): 32 µg/mL (≈ 77.8 µM)
Kp [20]: 3.49
Stability (Plasma [21]): 100%
solubility [22]: 47 µM (≈ 19.3 µg/mL)
MIC (Streptococcus pneumoniae [23]): 4 µg/mL (≈ 9.72 µM)
remaining at 0.5 h [25]: 15.2%
remaining at 0.5 h [26]: 5.7%
MIC (Streptococcus pneumoniae [27]): 4 µg/mL (≈ 9.72 µM)
Stability (Plasma [28]): 100%
AUC(0-t) [29]: 870 ng·h/mL

CC(=O)NC[C@H]1CN(c2ccc(N3CC[Si](C)(C)CC3)c(F)c2)C(=O)O1
MIC (Neisseria meningitidis [1]): > 32 µg/mL
AUC (Brain [2]): 3.05 µg·h/g
Kp [3]: 1.69
MIC (Neisseria meningitidis [4]): > 32 µg/mL
MIC (Neisseria meningitidis [5]): > 32 µg/mL
MIC (Neisseria meningitidis [6]): > 32 µg/mL
Kp [7]: 1.27
AUCt (Brain [8]): 3.01 µg·h/g
solubility [9]: 41 µM (≈ 15.6 µg/mL)
Cmax [10]: 1050 ng/mL
solubility [11]: 50 µM (≈ 19 µg/mL)
remaining at 0.5 h [12]: 48.9%
AUC(0-inf) [13]: 1800 ng·h/mL
Cmax [14]: 1330 ng/g
MIC (Streptococcus pneumoniae [15]): 4 µg/mL (≈ 10.5 µM)
solubility [16]: 40 µM (≈ 15.2 µg/mL)
MIC (Neisseria meningitidis [17]): 32 µg/mL (≈ 84.3 µM)
solubility [18]: 41 µM (≈ 15.6 µg/mL)
MIC (Streptococcus pneumoniae [19]): > 32 µg/mL
Kp [20]: 1.69
Stability (Plasma [21]): 100%
solubility [22]: 50 µM (≈ 19 µg/mL)
MIC (Streptococcus pneumoniae [23]): 4 µg/mL (≈ 10.5 µM)
fraction unbound [24]: 0.0567
remaining at 0.5 h [25]: 40.8%
remaining at 0.5 h [26]: 10.8%
MIC (Streptococcus pneumoniae [27]): 8 µg/mL (≈ 21.1 µM)
Stability (Plasma [28]): 97.3%
AUC(0-t) [29]: 1780 ng·h/mL

CC(=O)NC[C@H]1CN(c2ccc(N3CCOCC3)c(F)c2)C(=O)O1 [LINEZOLID]
MIC (Neisseria meningitidis [1]): 8 µg/mL (≈ 23.7 µM)
AUC (Brain [2]): 0.9 µg·h/g
MIC (Neisseria meningitidis [4]): 8 µg/mL (≈ 23.7 µM)
MIC (Neisseria meningitidis [5]): 8 µg/mL (≈ 23.7 µM)
MIC (Neisseria meningitidis [6]): 8 µg/mL (≈ 23.7 µM)
AUCt (Brain [8]): 0.83 µg·h/g
Cmax [10]: 3650 ng/mL
remaining at 0.5 h [12]: 100%
AUC(0-inf) [13]: 7700 ng·h/mL
Cmax [14]: 450 ng/g
MIC (Neisseria meningitidis [17]): 8 µg/mL (≈ 23.7 µM)
MIC (Streptococcus pneumoniae [19]): 32 µg/mL (≈ 94.9 µM)
Stability (Plasma [21]): 100%
fraction unbound [24]: 0.74
remaining at 0.5 h [25]: 100%
remaining at 0.5 h [26]: 88.3%
Stability (Plasma [28]): 100%
AUC(0-t) [29]: 7580 ng·h/mL
